ChEMBL document CHEMBL1145466, “Effects of carbapenem exposure on the risk for digestive tract carriage of intensive care unit-endemic carbapenem-resistant Pseudomonas aeruginosa strains in critically ill patients” (2007)

Key:
Pseudomonas aeruginosa [1] = assay: Antimicrobial activity against carbapenem-resistant Pseudomonas aeruginosa assessed as percent resistant isolates; assay type: functional
Outline: (§1)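 P. aeruginosa isolates came from rectal and oropharyngeal swabs of ICU patients, plated on MacConkey agar and incubated at 37°C for 48 h. Gram-negative, oxidase-positive bacilli were identified by conventional biochemical tests. Intermediate isolates were scored as resistant. Clonality was checked by PFGE (6 V/cm, 14°C, 23 h, 5–25 s pulses), read by Tenover criteria.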

Pseudomonas aeruginosa [2] = assay: Antimicrobial activity against carbapenem-resistant Pseudomonas aeruginosa isolate; assay type: functional; outline: as §1

| SMILES | Activity (Pseudomonas aeruginosa [1]) | MIC (Pseudomonas aeruginosa [2]) |
| --- | --- | --- |
| CC(O)[C@H]1C(=O)N2C(C(=O)O)=C(SCCNC=N)C[C@H]12 (single isomer, unassigned) [IMIPENEM ANHYDROUS] | 100% | ≥ 8 µg/mL |
| NCC[C@H](O)C(=O)N[C@@H]1C[C@H](N)[C@@H](O[C@H]2O[C@H](CN)[C@@H](O)[C@H](O)[C@H]2O)[C@H](O)[C@H]1O[C@H]1O[C@H](CO)[C@@H](O)[C@H](N)[C@H]1O [AMIKACIN] | 19% | > 16 µg/mL |
| C[C@H]1[C@H](NC(=O)/C(=N\OC(C)(C)C(=O)O)c2csc(N)n2)C(=O)N1S(=O)(=O)O [AZTREONAM] | 33% | > 8 µg/mL |
| CC(C)(O/N=C(\C(=O)N[C@@H]1C(=O)N2C(C(=O)[O-])=C(C[n+]3ccccc3)CS[C@H]12)c1csc(N)n1)C(=O)O [CEFTAZIDIME] | 28.5% | > 8 µg/mL |
| O=C(O)c1cn(C2CC2)c2cc(N3CCNCC3)c(F)cc2c1=O [CIPROFLOXACIN] | 59.5% | ≥ 2 µg/mL |
| C[C@@H](O)[C@H]1C(=O)N2C(C(=O)O)=C(S[C@@H]3CN[C@H](C(=O)N(C)C)C3)[C@H](C)[C@H]12 [MEROPENEM] | 59.5% | ≥ 8 µg/mL |
| CCN1CCN(C(=O)N[C@@H](C(=O)N[C@@H]2C(=O)N3[C@@H]2SC(C)(C)[C@@H]3C(=O)O)c2ccccc2)C(=O)C1=O [PIPERACILLIN] | 21% | > 64 µg/mL |
| CC1(C)S[C@@H]2[C@H](NC(=O)[C@H](C(=O)O)c3ccsc3)C(=O)N2[C@H]1C(=O)O [TICARCILLIN] | 28.5% | > 64 µg/mL |
| NC[C@H]1O[C@H](O[C@H]2[C@H](O)[C@@H](O[C@H]3O[C@H](CO)[C@@H](O)[C@H](N)[C@H]3O)[C@H](N)C[C@@H]2N)[C@H](N)C[C@@H]1O [TOBRAMYCIN] | 55% | > 4 µg/mL |
